Tests used:
Norovirus = experiment: Antiviral activity against HG23 cells harboring Norovirus replicon assessed as decrease in viral RNA level measured after 48 hrs by qRT-PCR analysis; type: functional, cell-based; conditions: HG23, 48 h
Summary of the method: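 One-day-old HG23 cells (Norwalk virus replicon-bearing) exposed to 1.0–100 μM compound for 48 h; total RNA extracted and norovirus RNA quantified by qRT-PCR, normalized to β-actin. Percent reduction versus mock-treated cells used to calculate EC50; at least two independent experiments.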

[1] = Cytotoxicity against human HG23 cells after 72 hrs by CytoTox-96 non-radioactive cytotoxicity assay; type: cell-based; conditions: hg23, 72 h

| SMILES | EC50 (Norovirus) | CC50 [1] |
| --- | --- | --- |
| CC(C)C[C@@H]1NC(=O)[C@@H](NC(=O)OCc2ccccc2)Cc2cn(nn2)CCCNC(=O)CC[C@@H](C=O)NC1=O | 81.5 µM | > 100 µM |
| CC(C)C[C@@H]1NC(=O)[C@@H](NC(=O)OCc2ccccc2)Cc2cn(nn2)CCCCCCNC(=O)CC[C@@H](C=O)NC1=O | 42.1 µM | > 100 µM |
| CC(C)C[C@@H]1NC(=O)[C@@H](NC(=O)OCc2ccccc2)Cc2cn(nn2)CCCCCNC(=O)CC[C@@H](C=O)NC1=O | 6.2 µM | > 100 µM |
| CC(C)C[C@@H]1NC(=O)[C@@H](NC(=O)OCc2ccccc2)Cc2cn(nn2)CCCCNC(=O)CC[C@@H](C=O)NC1=O | 46.3 µM | > 100 µM |
| O=C[C@@H]1CCC(=O)NCCCCCCn2cc(nn2)C[C@H](NC(=O)OCc2ccccc2)C(=O)N[C@@H](Cc2ccccc2)C(=O)N1 | 29.5 µM | > 100 µM |
| CC(C)C[C@@H]1NC(=O)[C@@H](NC(=O)OCc2ccccc2)CCCn2cc(nn2)CNC(=O)CC[C@@H](C=O)NC1=O | 8.5 µM | – |
| O=C[C@@H]1CCC(=O)NCCCn2cc(nn2)C[C@H](NC(=O)OCc2ccccc2)C(=O)N[C@@H](CC2CCCCC2)C(=O)N1 | 16.1 µM | > 100 µM |
| O=C[C@@H]1CCC(=O)NCCCCCCn2cc(nn2)C[C@H](NC(=O)OCc2ccccc2)C(=O)N[C@@H](CC2CCCCC2)C(=O)N1 | 88.3 µM | > 100 µM |
| O=C[C@@H]1CCC(=O)NCCCCn2cc(nn2)C[C@H](NC(=O)OCc2ccccc2)C(=O)N[C@@H](CC2CCCCC2)C(=O)N1 | 30.5 µM | > 100 µM |
| O=C[C@@H]1CCC(=O)NCCCCCn2cc(nn2)C[C@H](NC(=O)OCc2ccccc2)C(=O)N[C@@H](CC2CCCCC2)C(=O)N1 | 3.8 µM | > 100 µM |
| CC(C)C[C@@H]1NC(=O)[C@@H](NC(=O)OCc2ccccc2)Cc2cn(nn2)CCNC(=O)CC[C@@H](C=O)NC1=O | 53.2 µM | > 100 µM |
| O=C[C@@H]1CCC(=O)NCCn2cc(nn2)C[C@H](NC(=O)OCc2ccccc2)C(=O)N[C@@H](CC2CCCCC2)C(=O)N1 | 25.5 µM | > 100 µM |

Source: ChEMBL document CHEMBL3826964, “Structure-based design and synthesis of triazole-based macrocyclic inhibitors of norovirus protease: Structural, biochemical, spectroscopic, and antiviral studies” (Eur J Med Chem, 2016)
